Consider three compounds from ChEMBL document CHEMBL4823332, “Discovery and Development of Cyclic Peptide Inhibitors of CIB1” (ACS Med Chem Lett, 2021).

Calls of active or inactive are those of the source. The rule behind the calls is not given here. Starred links: 1 amine or outer side, 2 acyl side, 3 side chain; linkers in the order of their positions; H or OH if unused. Positions of bridges follow the written chain, without caps; N, C: chain ends. Residues, ends and D or L forms follow the SMILES beside them. *: point of attachment. NH(CH2CH2O)2(CH2)6Cl = ClCCCCCCOCCOCCN*; Suc = O=C(CCC(=O)[*:2])[*:1]

Series [1] has as its target T1, Calcium and integrin-binding protein 1 (Homo sapiens) (UniProt Q99828).
T1 sequence (whole entry): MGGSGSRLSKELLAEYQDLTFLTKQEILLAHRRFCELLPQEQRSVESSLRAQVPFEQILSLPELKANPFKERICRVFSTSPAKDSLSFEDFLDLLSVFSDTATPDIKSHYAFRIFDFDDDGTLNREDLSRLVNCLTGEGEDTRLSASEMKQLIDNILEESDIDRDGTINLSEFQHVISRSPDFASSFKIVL
The series is described as follows: Inhibition of CIB1 in human MDA-MB-231 cells assessed as reduction in ERK activity after 6 to 24 hrs by Western blotting analysis. The class given is cell-based. The following applies: time 6-24 hrs. Summed up:
(§1)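 Cells were treated with peptide for 6 h and for 24 h alongside a DMSO vehicle control. Lysates were then immunoblotted for phospho-AKT, phospho-ERK and CIB1, and the levels were compared with the DMSO-treated cells.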

In series [2] the target is T1, Calcium and integrin-binding protein 1 (Homo sapiens). The series is described as follows: Inhibition of CIB1 in human MDA-MB-468 cells assessed as reduction in AKT activity after 6 to 24 hrs by Western blotting analysis. As to conditions: time 6-24 hrs. The class given is cell-based. Put shortly:
as §1

The nature of series [3]: Cytotoxicity against human MDA-MB-231 cells assessed as cell death at 30 uM incubated for 24 hrs by trypan blue assay. The following applies: mda-mb-231, 24 h. The class given is cell-based.
The target of series [4] is T2, Calcium and integrin-binding protein 1 (Homo sapiens, UniProt Q99828).
T2 sequence (Q99828 whole entry): T1 sequence (whole entry)
The series is described as follows: Displacement of Alexa Fluor 647 labelled UNC10245092 peptide from CIB1 (unknown origin) preincubated for 20 mins followed by Alexa-CIB1 phage peptide addition and measured after 20 to 30 mins by TR-FRET assay.

A further series relates to MDA-MB-468. The series is described as follows: Cytotoxicity against human MDA-MB-468 cells assessed as cell death at 30 uM incubated for 24 hrs by trypan blue assay. It is filed as functional.
The target in series [5] is T1, Calcium and integrin-binding protein 1 (Homo sapiens). The series is described as follows: Inhibition of CIB1 in human MDA-MB-231 cells assessed as reduction in AKT activity after 6 to 24 hrs by Western blotting analysis. The class given is cell-based. As to conditions: time 6-24 hrs. Put shortly:
as §1

The target is the same in series [6]. The series is described as follows: Inhibition of CIB1 in human MDA-MB-231 cells assessed as reduction in CIB1 level after 6 hrs by Western blotting analysis. The class given is cell-based. Put shortly: as §1
Series [7] can be described thus: Stability in human MDA-MB-468 cell lysates assessed as compound remaining at 150 uM after 24 hrs by LCMS method. It is filed as ADME, subcellular. The following applies: read-out: Stabilty. Put shortly:
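Peptides were incubated in MDA-MB-468 cell lysates at 37 °C.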

Series [8] concerns the target T2, Calcium and integrin-binding protein 1. The series is described as follows: Binding affinity to full length CIB1 (unknown origin) at 300 uM by isothermal titration calorimetry.
Series [9] has as its target T1, Calcium and integrin-binding protein 1 (Homo sapiens). The series is described as follows: Inhibition of CIB1 in human MDA-MB-468 cells assessed as reduction in CIB1 level after 6 hrs by Western blotting analysis. The class given is cell-based. Summed up: as §1
The target is the same in series [10]. The series is described as follows: Inhibition of CIB1 in human MDA-MB-468 cells assessed as reduction in ERK activity after 6 to 24 hrs by Western blotting analysis. It is filed as cell-based. As to conditions: time 6-24 hrs. Put shortly: as §1
Series [11] has the same target. The series is described as follows: Inhibition of CIB1 in human MDA-MB-468 cells assessed as reduction in pAKT level after 6 to 24 hrs by Western blotting analysis. The class given is cell-based. As to conditions: time 6-24 hrs. Put shortly:
as §1

Series [12] has the same target. The series is described as follows: Inhibition of CIB1 in human MDA-MB-231 cells assessed as reduction in pAKT level after 6 to 24 hrs by Western blotting analysis. The class given is cell-based. As to conditions: time 6-24 hrs. Summed up: as §1
Series [13] shares this target. The series is described as follows: Inhibition of CIB1 in human MDA-MB-468 cells assessed as reduction in pERK level after 6 to 24 hrs by Western blotting analysis. It is filed as cell-based. As to conditions: time 6-24 hrs. Put shortly:
as §1

The target is the same in series [14]. The series is described as follows: Inhibition of CIB1 in human MDA-MB-231 cells assessed as reduction in pERK level after 6 to 24 hrs by Western blotting analysis. It is filed as cell-based. As to conditions: time 6-24 hrs. Put shortly: as §1

As to `CC[C@H](C)[C@@H]1NC(=O)[C@H](CC(C)C)NC(=O)[C@H](Cc2c[nH]c3ccccc23)NC(=O)[C@H](Cc2ccc(O)cc2)NC(=O)[C@@H]2CCCN2C(=O)[C@H](CCC(N)=O)NC(=O)[C@H](CCCCN)NC(=O)[C@H](Cc2ccc(O)cc2)NC(=O)CSC[C@@H](C(N)=O)NC(=O)[C@H](Cc2c[nH]c3ccccc23)NC(=O)[C@H](CC(N)=O)NC1=O` ({CH2CO}-YKQPYWLINWC-NH2; thioether N-11), the inhibition entry in series [1], in [2], in [5], in [6], in [9] and in series [10] was “inactive” throughout. Besides, the Activity in series [3] worked out at 2%; with MDA-MB-468 it was 2.7%. Further, the IC50 in series [4] is 12 nM. In addition, in [7], the remaining at 24 h, 150 µM stood at 48.6%. Moreover, the Kd in series [8] was determined as 6 nM.
`CSCC[C@H](NC(=O)[C@H](C)NC(=O)CNC(=O)[C@H](Cc1ccc(O)cc1)NC(=O)[C@H](Cc1c[nH]c2ccccc12)NC(=O)[C@H](Cc1ccccc1)NC(=O)[C@H](CO)NC(=O)CNC(=O)CNC(=O)[C@H](CC(=O)O)NC(=O)[C@H](CCC(=O)O)NC(=O)CCC(=O)NCCOCCOCCCCCCCl)C(=O)N[C@@H](CCCCN)C(=O)N[C@@H](C)C(=O)N[C@@H](CC(C)C)C(=O)N[C@@H](Cc1ccc(O)cc1)C(=O)NCC(N)=O` ({NH(CH2CH2O)2(CH2)6Cl-Suc}-EDGGSFWYGAMKALYG-NH2): the Activity came to 9.5% in series [3] and 1.7% in the series on MDA-MB-468. Moreover, in series [4], the IC50 amounted to 46 nM. Further, in series [8], the Kd was found to be 29.4 nM.
With `CSCC[C@H](NC(=O)[C@H](C)NC(=O)CNC(=O)[C@H](Cc1ccc(O)cc1)NC(=O)[C@H](Cc1c[nH]c2ccccc12)NC(=O)[C@H](Cc1ccccc1)NC(=O)[C@H](CO)NC(=O)CNC(=O)CNC(=O)[C@H](CC(=O)O)NC(=O)[C@H](CCC(=O)O)NC(=O)[C@H](CCC(N)=O)NC(=O)[C@@H]1CCCN1C(=O)[C@H](CCCNC(=N)N)NC(=O)[C@H](CCCNC(=N)N)NC(=O)[C@H](CCCNC(=N)N)NC(=O)[C@H](CCC(N)=O)NC(=O)[C@H](CCCNC(=N)N)NC(=O)[C@H](CCCNC(=N)N)NC(=O)[C@H](CCCCN)NC(=O)[C@H](CCCCN)NC(=O)[C@H](CCCNC(=N)N)NC(=O)CNC(=O)CCC(=O)NCCOCCOCCCCCCCl)C(=O)N[C@@H](CCCCN)C(=O)N[C@@H](C)C(=O)N[C@@H](CC(C)C)C(=O)N[C@@H](Cc1ccc(O)cc1)C(=O)NCC(N)=O` ({NH(CH2CH2O)2(CH2)6Cl-Suc}-GRKKRRQRRRPQEDGGSFWYGAMKALYG-NH2), the Activity came out at 9.6% in series [3] and 57.1% with MDA-MB-468. In addition, in [4], the IC50 was 150 nM. In addition, the inhibition entry in [11], in series [12], in [6], in series [13], in series [9] and in [14] was “Active” in each case. Further, the remaining at 24 h, 150 µM in series [7] is 0%.
